In the library only some 5.1% were active in any assay of this set; here they are far more common.
STAT1 blocker: reduces IFN-gamma driven STAT1 reporter signal; NIH 3T3 STAT1-luciferase reporter, luminescence; inhibition, % at 5.5 µM; hit rate 0.35% among 200,000; AID 920;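 active = inhibition above a set limit, the mean inhibition across all tested compounds plus 3 SD, cut at about 34% in these data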
STAT3 inh: inhibitors of IL-6 induced STAT3 signaling; hit rate 0.89% among 190,000; U3A cells, IL-6 STAT3-luciferase reporter, luminescence; host cell line lacks STAT1; AID 862; inhibition, % at 5.5 µM;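 active = inhibition above the mean inhibition across all screened compounds plus 3 SD, cut at about 44% in these data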
STAT3 activator: activators of IL-6 induced STAT3 signaling | hit rate 0.91% among 190,000 | U3A cells, IL-6 STAT3-luciferase reporter, luminescence; 100% = signal with IL-6 EC80 alone | activation (% of control), % at 5.6 µM | AID 871;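 active = activation above the screen-wide mean of compound activation plus 3 SD, cut at about 130% in these data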
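Test system: human U3A cells carrying STAT3-luciferase construct; control set: IL-6-only wells as 100% reference; timing: compound pre-incubation 1 h before IL-6, then 6 h stimulation at 37 °C; also added: IL-6 stimulus at 33 ng/mL final; evaluation: % activation versus median of IL-6-stimulated wells; detection: reporter luminescence signal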
NF-kB expr up: raises NF-kB expression in human neuronal cells; NF-kB reporter expression; active compounds read high; fold change at 12.5 µM; hit rate 1.6% among 190,000; in the data active = fold change above about 3.3
STAT1 activator: STAT1 signaling activation; NIH 3T3 STAT1-luciferase reporter, IFN-gamma, luminescence; 100% = IFN-gamma alone, no compound; activation (% of control), % at 5.5 µM; hit rate 2.6% among 200,000; AID 932;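 active = activation above the screen-wide mean activation plus 3 SD, cut at about 130% in these data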
APP 5'UTR act: activates APP 5'UTR luciferase reporter. activation, % at 2 µM. AID 1276. hit rate 1% among 190,000. SH-SY5Y APP 5'UTR luciferase reporter, luminescence; zero percent = DMSO vehicle wells;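 active = activation above a set limit, based on mean plus 3 SD of controls, cut at about 140% in these data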
Large screens that a line does not name were inactive.

CCCCOc1ccc(-c2cnc3ccccc3n2)cc1	NF-kB expr up 3.6, STAT1 activator 149 (no result: APP 5'UTR act)
CC(=O)c1cc2c(C)c(C(=O)c3ccccc3)oc2cc1O	NF-kB expr up 4.01, APP 5'UTR act 156.4
Cc1cccc(/C(N)=N/OC(=O)Cc2ccccc2)c1	STAT1 activator 147
COc1ccc(/C=C(/NC(=O)c2ccccc2)C(=O)NC2CCS(=O)(=O)C2)cc1 (stereo not given)	none
CCOC(=O)c1c(C)c(C(=O)Nc2cc(F)ccc2F)c(C)n1C	NF-kB expr up 4.33
CCc1ccc(NC(=O)c2cnn3ccccc23)cc1	STAT1 blocker 77.6, STAT3 inh 97.6, NF-kB expr up 3.96
C#CC(=O)N(c1cc(OC)ccc1OC)C(C(=O)NC1CCCC1)c1cccs1 (stereo not given)	STAT1 blocker 74.7, STAT3 inh 114.4
O=C(NCc1ccccc1)C(c1ccncc1)N(C(=O)c1csnn1)C1CC1 (stereo not given)	none
CC(C)c1ccc(CNC(=O)C(=O)NCCCn2ccnc2)cc1	none
NS(=O)(=O)c1cc(C(=O)OCC(=O)NC2CC2)ccc1Cl	none
O=C1C(Nc2ccccc2)=C/C(=N/S(=O)(=O)c2cccs2)c2ccccc21	STAT3 activator 136
CCn1c(SCC(=O)Nc2cc(C)on2)nnc1-c1ccc(OC)cc1	none
O=C(Nc1ccc(C(=O)N2CCOCC2)cc1)c1cccs1	none
Cc1cc(C)c(NC(=S)N(CCCN2CCN(C)CC2)Cc2cccs2)c(C)c1	none
O=C(NCc1ccco1)c1cc2ccc(O)cc2oc1=O	none
CCOc1ccc(/C=C/C2=NNC(=O)CC2)cc1	STAT1 activator 128.7
O=C(Cc1c[nH]c2ccccc12)Nc1ccccc1N1CCOCC1	none
CC(C)(C)NC(=O)C(=O)N/N=C/c1ccc(Br)cc1	none
COc1cccc2sc(Nc3nnc(-c4cccs4)o3)nc12	STAT3 activator 172, STAT1 activator 139
COC(=O)c1cccc(COC(=O)c2cccnc2SC)c1	NF-kB expr up 3.5
Cc1ccc2nc(-c3ccc(NC(=O)COC(=O)c4ccc(Br)o4)cc3)sc2c1	STAT3 inh 43.4, NF-kB expr up 5.35, STAT1 activator 141.7, APP 5'UTR act 135.6
CC1(C)CC(=O)C2=C(C1)N(c1ccc(F)cc1)C(=O)C2(NC(=O)c1ccccc1)C(F)(F)F (stereo not given)	none
Cc1cc(=O)oc2cc(OCC3CC(c4ccc(Cl)cc4)=NO3)ccc12 (stereo not given)	none
CC12COC3(C(=O)Nc4ccc5ccccc5c4)CC1CCC32C (stereo not given)	STAT1 activator 143.5
CC(C)COc1ccc(C(=O)Nc2ccccc2[N+](=O)[O-])cc1	STAT1 activator 133
CC(=O)c1c(C)[nH]c(C(=O)Nc2ccc(C)cn2)c1C	STAT1 blocker 39.0, STAT3 inh 89.7
CCOC(=O)c1ccc(NC(=O)CCSCCc2ccccn2)cc1	none
c1ccc(-c2ncc3c(ccc4ccccc43)n2)cc1	STAT1 activator 141
Cn1c(Oc2ccc(F)cc2F)c(C=O)c2ccccc21	none
c1ccc(-c2ccccc2OCCCCN2CCCCCC2)cc1	none
COc1ccc(C(=O)Nc2ccc(Cl)cn2)cc1Cl	STAT1 activator 139.5
O=C(Nc1ccccn1)c1csc2c1CCCC2	NF-kB expr up 3.91, STAT1 activator 137.4
O=C(/C=C/Nc1cccc(C(F)(F)F)c1)c1ccco1	STAT1 activator 133
CN(C)c1ccc(/C=N/NC(=O)CN(c2cccc(Cl)c2)S(C)(=O)=O)cc1Br	none
CCOc1ccc2nc(N3C(=O)/C(=C/c4ccccc4)NC3=S)sc2c1	STAT1 activator 137.3
C=CS(=O)(=O)c1sc(Cl)c(N2CCOCC2)c1[N+](=O)[O-]	STAT1 activator 129
CN1CCc2c(sc3c2C(=O)NC(c2ccco2)N3)C1 (stereo not given)	none
O=C(/C=C/c1ccccc1Cl)c1ccccc(=O)c1O	NF-kB expr up 26
CCOc1ccc(-n2c(C)nc(O)c2N=Nc2ccccc2)cc1	none
COc1ccccc1-c1nnc(Sc2nc([N+](=O)[O-])nn2C)o1	none (no result: APP 5'UTR act)
Cc1ccc(CNC(=O)CSCc2cccc(F)c2)cc1	none
COc1cc(OC)cc(C(=O)N2CCC(C(=O)Nc3ccc4c(c3)OCCO4)CC2)c1	none
COC(=O)c1cc([N+](=O)[O-])c(-n2cncn2)c([N+](=O)[O-])c1	none
Brc1ccc(-c2csc(N/N=C/c3ccco3)n2)cc1	none
C=CCOc1ccccc1CNc1ccc2c(c1)OCCO2	STAT1 blocker 43, STAT3 inh 70
Cc1c(NC(=O)C(C)OC(=O)[C@@H](NC(=O)c2ccccc2)C(C)C)c(=O)n(-c2ccccc2)n1C (stereo not given in full)	none
Cc1noc(N)c1C(=O)Nc1ccc(C(C)(C)C)cc1	NF-kB expr up 4, STAT1 activator 143
Cc1ccc2nc(Cl)c(C#N)cc2c1	none
O=C(Nc1ccc(Cl)c(C(F)(F)F)c1)NC1CC2CCCC(C1)N2C1CC1 (stereo not given)	none (no result: NF-kB expr up)
NC(=O)C(c1ccc(Cl)cc1Cl)c1ncc(C(F)(F)F)cc1Cl (stereo not given)	none
Cc1cccc(-n2ncc3c(NCCN4CCOCC4)ncnc32)c1	none
Cc1cccc(C)c1Nc1nnc(SCC(=O)c2ccc3c(c2)NC(=O)CO3)s1	none (no result: APP 5'UTR act)
COc1cccc(N2CCN(c3cnc4ccccc4n3)CC2)c1	STAT1 activator 134.4
S=C(NCCc1ccccc1)NC1CCCCCC1	STAT1 activator 137.0
Cc1ccc(Nc2nc(-c3sc(NC(=O)c4ccco4)nc3C)cs2)cc1	STAT3 activator 135.3
Cc1c(/C=C/C(=O)c2ccccc2O)cnn1C	NF-kB expr up 3.92
CC(C)CC(=O)Nc1ccc2oc(-c3cccnc3)nc2c1	none
COc1cccc(-c2nc(NC(C)C)c3ccccc3n2)c1O	STAT3 activator 134
COc1ccc(-c2cc(-c3ccccc3O)[nH]n2)cc1	NF-kB expr up 7.1, APP 5'UTR act 192
CC(C)CC(=O)NC(NCC1CCCO1)C(Cl)(Cl)Cl (stereo not given)	none
Oc1ccc(/C=N/Nc2nccnc2Cl)c(O)c1	none (no result: APP 5'UTR act)
C/C(=N\OCC(=O)Nc1ccc2c(c1)OCCO2)c1ccc2c(c1)OCCO2	none
CC(=O)Nc1cccc(-c2nnc(-c3ccccc3)o2)c1	STAT1 activator 130
O=C(N/N=C/c1ccccc1C(F)(F)F)c1ccc(O)cc1	STAT1 activator 130
O=C(Nc1ccc2c(c1)OCO2)c1cc2nc(C3CC3)cc(C(F)(F)F)n2n1	none
CCCc1cc(C(=O)NNC(=S)Nc2cccc(C)c2)cs1	STAT1 activator 142
Cc1sc(NC(=O)CN(Cc2ccc(F)cc2)C(=O)C(C)(C)C)c(C(N)=O)c1C	none
Cn1cccc1-c1cc(C(=O)N/N=C/C=C/c2ccccc2)[nH]n1	none
Cc1ccc(C(=O)NC(=S)Nc2ccccc2N2CCCC2)cc1[N+](=O)[O-]	STAT3 activator 134

Assay outcomes: PubChem BioAssay, several laboratories
